Laboratory results: ChEMBL document CHEMBL1135789, “Novel structures derived from 2-[[(2-pyridyl)methyl]thio]-1H-benzimidazole as anti-Helicobacter pylori agents, Part 2” (J Med Chem, 2002)
≈ marks a conversion by molar mass, not a printed value.

Tests used:
[1] = test system: Helicobacter pylori; assay: Minimum bacterial concentration (MBC) at which maximum growth inhibition against Helicobacter pylori has occurred; format: functional
Procedure, shortened: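 Strain ARHp206. Aliquots from microdilution wells showing no growth were plated on trypticase soy agar with 5% sheep blood. The MBC was judged by visual inspection as the concentration giving maximum growth inhibition.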

[2] = test system: Mus musculus; assay: AUC (area under curve) after oral dosing by gavage needle at 30 mg/kg in C57BL/6NTac female mice; Not checked; format: ADME, organism-based, Plasma; parameters: dose 30 mg/kg, route oral; conditions: in vivo
Procedure, shortened: (§1)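 Single oral gavage dose of 30 mg/kg in 85:15 0.5% aqueous hydroxypropylmethylcellulose:PEG-400, given to female C57BL/6NTac mice (6 weeks, 20 g). Plasma was diluted with MeCN to remove proteins, and the parent compound was quantified by LC-MS in single ion recording mode against calibration curves (LLOQ 10-50 ng/mL).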

[3] = test system: Helicobacter pylori; assay: Minimum inhibitory concentration against Helicobacter pylori (Helicobacter pylori) ARHp strain 81; format: functional
Procedure, shortened: (§2)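 Broth microdilution with two-fold serial dilutions in Brucella broth plus 5% (v/v) heat-inactivated FCS. Strains were pre-grown microaerophilically (5% O2, 10% CO2, 85% N2) on blood agar at 37 °C and passaged twice. The inoculum was a final 10^7 cells/mL.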

[4] = test system: Helicobacter pylori; assay: Minimum inhibitory concentration against Helicobacter pylori (Helicobacter pylori) ARHp strain 80; format: functional; procedure, shortened: as §2
[5] = test system: Helicobacter pylori; assay: Minimum inhibitory concentration against Helicobacter pylori (Helicobacter pylori) ARHp strain 206; format: functional; procedure, shortened: as §2
[6] = test system: Mus musculus; assay: Maximum plasma concentration (Cmax) after oral dosing by gavage needle at 30 mg/kg in C57BL/6NTac female mice; Not checked; format: ADME, organism-based; parameters: dose 30 mg/kg, route oral; conditions: in vivo; procedure, shortened: as §1
[7] = test system: Helicobacter pylori; assay: Minimum inhibitory concentration against Helicobacter pylori (Helicobacter pylori) ARHp strain 115; format: functional; procedure, shortened: as §2
[8] = test system: Mus musculus; assay: AUC (area under curve) after oral dosing by gavage needle at 30 mg/kg in C57BL/6NTac female mice; format: ADME, organism-based, Plasma; parameters: dose 30 mg/kg, route oral; conditions: in vivo; procedure, shortened: as §1
[9] = Maximum plasma concentration (Cmax) after oral dosing by gavage needle at 30 mg/kg in C57BL/6NTac female mice; format: ADME, organism-based; parameters: dose 30 mg/kg, route oral; conditions: mouse; procedure, shortened: as §1
[10] = test system: Mus musculus; assay: AUC (area under curve) after oral dosing by gavage needle at 30 mg/kg in C57BL/6NTac female mice; Not detected; format: ADME, organism-based, Plasma; parameters: dose 30 mg/kg, route oral; conditions: in vivo; procedure, shortened: as §1
[11] = test system: Mus musculus; assay: Maximum plasma concentration (Cmax) after oral dosing by gavage needle at 30 mg/kg in C57BL/6NTac female mice; Not detected; format: ADME, organism-based; parameters: dose 30 mg/kg, route oral; conditions: in vivo; procedure, shortened: as §1

| AUC [2] | MIC [3] | MIC [4] | MIC [5] | Cmax [6] | MIC [7] | AUC [8] | Cmax [9] | AUC [10] | Cmax [11] | SMILES | MBC [1] |
| --- | --- | --- | --- | --- | --- | --- | --- | --- | --- | --- | --- |
| Not checked | 8 µg/mL (≈ 15.4 µM) | 4 µg/mL (≈ 7.68 µM) | 8 µg/mL (≈ 15.4 µM) | Not checked | 4 µg/mL (≈ 7.68 µM) | – | – | – | – | Cc1c(CSc2nc3ccccc3[nH]2)cccc1SCCNS(=O)(=O)c1cccc2cccnc12 | > 8 µg/mL |
| – | 0.5 µg/mL (≈ 1.11 µM) | 0.5 µg/mL (≈ 1.11 µM) | 0.5 µg/mL (≈ 1.11 µM) | – | 0.5 µg/mL (≈ 1.11 µM) | 283 ng·h/mL | 140 ng/mL | – | – | Cc1c(CSc2nc3ccccc3[nH]2)cccc1SCCNC(=O)Nc1ccccc1 | 8 µg/mL (≈ 17.8 µM) |
| Not checked | 1 µg/mL (≈ 3.03 µM) | 1 µg/mL (≈ 3.03 µM) | 1 µg/mL (≈ 3.03 µM) | Not checked | 1 µg/mL (≈ 3.03 µM) | – | – | – | – | Cc1c(CSc2nc3ccccc3[nH]2)cccc1SCCO | > 8 µg/mL |
| – | 0.5 µg/mL (≈ 1.04 µM) | 0.25 µg/mL (≈ 0.521 µM) | 0.5 µg/mL (≈ 1.04 µM) | – | 0.25 µg/mL (≈ 0.521 µM) | 1630 ng·h/mL | 797 ng/mL | – | – | COc1cccc(NC(=O)OCCSc2cccc(CSc3nc4ccccc4[nH]3)c2C)c1 | 8 µg/mL (≈ 16.7 µM) |
| – | 1 µg/mL (≈ 2.27 µM) | 0.5 µg/mL (≈ 1.14 µM) | 1 µg/mL (≈ 2.27 µM) | – | 0.5 µg/mL (≈ 1.14 µM) | – | – | Not detected | Not detected | Cc1c(CSc2nc3ccccc3[nH]2)cccc1SCC(=O)NCc1cccs1 | 8 µg/mL (≈ 18.2 µM) |
| – | 0.5 µg/mL (≈ 1.2 µM) | 0.5 µg/mL (≈ 1.2 µM) | 0.5 µg/mL (≈ 1.2 µM) | – | 0.5 µg/mL (≈ 1.2 µM) | 99 ng·h/mL | 74 ng/mL | – | – | Cc1c(CSc2nccs2)cccc1SCCOC(=O)Nc1ccccc1 | 8 µg/mL (≈ 19.2 µM) |
| Not checked | 0.5 µg/mL (≈ 1.22 µM) | 0.25 µg/mL (≈ 0.609 µM) | 0.5 µg/mL (≈ 1.22 µM) | Not checked | 0.25 µg/mL (≈ 0.609 µM) | – | – | – | – | Cc1c(CSc2ccncc2)cccc1SCCOC(=O)Nc1ccccc1 | 8 µg/mL (≈ 19.5 µM) |
| – | 0.5 µg/mL (≈ 1.21 µM) | 0.25 µg/mL (≈ 0.607 µM) | 0.5 µg/mL (≈ 1.21 µM) | – | 0.25 µg/mL (≈ 0.607 µM) | 135 ng·h/mL | 57 ng/mL | – | – | Cc1c(CSc2nc3ccccc3[nH]2)cccc1SCC(=O)N1CCCCC1 | > 8 µg/mL |
| Not checked | 8 µg/mL (≈ 24.3 µM) | 4 µg/mL (≈ 12.1 µM) | 8 µg/mL (≈ 24.3 µM) | Not checked | 4 µg/mL (≈ 12.1 µM) | – | – | – | – | Cc1c(CSc2nc3ccccc3[nH]2)cccc1SCCN | > 8 µg/mL |
| Not checked | > 16 µg/mL | > 16 µg/mL | > 16 µg/mL | Not checked | > 16 µg/mL | – | – | – | – | Cc1c(CSc2nc3ccccc3[nH]2)cccc1SCC(=O)O | > 8 µg/mL |
| – | 1 µg/mL (≈ 2.31 µM) | 1 µg/mL (≈ 2.31 µM) | 1 µg/mL (≈ 2.31 µM) | – | 1 µg/mL (≈ 2.31 µM) | – | – | Not detected | Not detected | Cc1c(CSc2nc3ccccc3[nH]2)cccc1SCC(=O)NCc1ccccc1 | 1 µg/mL (≈ 2.31 µM) |
| – | 0.5 µg/mL (≈ 1.03 µM) | 0.25 µg/mL (≈ 0.515 µM) | 0.5 µg/mL (≈ 1.03 µM) | – | 0.25 µg/mL (≈ 0.515 µM) | 1130 ng·h/mL | 398 ng/mL | – | – | Cc1c(CSc2nc3ccccc3[nH]2)cccc1SCCOC(=O)Nc1ccc(F)c(F)c1 | 8 µg/mL (≈ 16.5 µM) |
| – | 0.5 µg/mL (≈ 1.11 µM) | 0.5 µg/mL (≈ 1.11 µM) | 0.5 µg/mL (≈ 1.11 µM) | – | 0.5 µg/mL (≈ 1.11 µM) | 2070 ng·h/mL | 906 ng/mL | – | – | Cc1c(CSc2nc3ccccc3[nH]2)cccc1SCCOC(=O)Nc1ccccc1 | 1 µg/mL (≈ 2.22 µM) |
| – | 0.5 µg/mL (≈ 1.15 µM) | 0.25 µg/mL (≈ 0.574 µM) | 0.5 µg/mL (≈ 1.15 µM) | – | 0.25 µg/mL (≈ 0.574 µM) | 271 ng·h/mL | 471 ng/mL | – | – | Cc1c(CSc2nc3ccccc3[nH]2)cccc1SCCNC(=O)c1cnccn1 | > 8 µg/mL |
| – | 1 µg/mL (≈ 2.03 µM) | 0.5 µg/mL (≈ 1.01 µM) | 1 µg/mL (≈ 2.03 µM) | – | 0.5 µg/mL (≈ 1.01 µM) | 299 ng·h/mL | 331 ng/mL | – | – | Cc1c(CSc2nc3ccccc3[nH]2)cccc1SCCOC(=O)Nc1ccc(N(C)C)cc1 | > 8 µg/mL |
| Not checked | 0.06 µg/mL (≈ 0.164 µM) | 0.06 µg/mL (≈ 0.164 µM) | 0.12 µg/mL (≈ 0.328 µM) | Not checked | 0.06 µg/mL (≈ 0.164 µM) | – | – | – | – | CC1(C)S[C@@H]2[C@H](NC(=O)[C@H](N)c3ccc(O)cc3)C(=O)N2[C@H]1C(=O)O [AMOXICILLIN] | – |
| – | < 0.06 µg/mL | < 0.06 µg/mL | < 0.06 µg/mL | – | < 0.06 µg/mL | 1770 ng·h/mL | 1000 ng/mL | – | – | CC[C@H]1OC(=O)[C@H](C)[C@@H](O[C@H]2C[C@@](C)(OC)[C@@H](O)[C@H](C)O2)[C@H](C)[C@@H](O[C@@H]2O[C@H](C)C[C@H](N(C)C)[C@H]2O)[C@](C)(OC)C[C@@H](C)C(=O)[C@H](C)[C@@H](O)[C@]1(C)O [CLARITHROMYCIN] | – |
| – | 1 µg/mL (≈ 2.25 µM) | 1 µg/mL (≈ 2.25 µM) | 1 µg/mL (≈ 2.25 µM) | – | 1 µg/mL (≈ 2.25 µM) | – | – | – | – | CN(C)[C@@H]1C(O)=C(C(N)=O)C(=O)[C@@]2(O)C(O)=C3C(=O)c4c(O)cccc4[C@@](C)(O)[C@H]3C[C@@H]12 [TETRACYCLINE] | – |

| SMILES | AUC [2] | MIC [3] | MIC [4] | MIC [5] | Cmax [6] | MIC [7] | AUC [8] | Cmax [9] | AUC [10] | Cmax [11] | MBC [1] |
| --- | --- | --- | --- | --- | --- | --- | --- | --- | --- | --- | --- |
| Cc1ncc([N+](=O)[O-])n1CCO [METRONIDAZOLE] | Not checked | 1 µg/mL (≈ 5.84 µM) | 8 µg/mL (≈ 46.7 µM) | 1 µg/mL (≈ 5.84 µM) | Not checked | 1 µg/mL (≈ 5.84 µM) | – | – | – | – | – |
